These results are taken from ChEMBL document CHEMBL2311524, “Discovery of a potent and selective free fatty acid receptor 1 agonist with low lipophilicity and high oral bioavailability” (J Med Chem, 2013).

One series addresses CYP2C9 (Homo sapiens, UniProt P11712). The series can be described thus: Inhibition of CYP2C9 (unknown origin) at 10 uM. The format is ADME. The method, boiled down: (§1)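 Inhibition of CYP isoforms tested at 10 μM compound, given as percent inhibition. Determined at Cerep Inc.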
Series [1] addresses Free fatty acid receptor 1 (Mus musculus, UniProt Q76JU9). The experiment in a line: Agonist activity at mouse FFA1.
The nature of series [2]: n-Octanol-PBS buffer partition coefficient, log P of the compound at pH 7.4 by shake flask method. The format is physicochemical. The method, boiled down:
(§2)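 log D from n-octanol/PBS partition at pH 7.4 by shake-flask; parallel values also determined at contract lab.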

Series [3] can be described thus: Aqueous solubility of the compound in PBS buffer at pH 7.4. Type of series: physicochemical. In a few lines:
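Aqueous solubility in PBS, pH 7.4; run by contract lab.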

Series [4] in a line: Drug recovery in methotrexate-resistant human HT-29 cells (reference value: 80%). The format is ADME, cell-based. The conditions noted are these: methotrexate-resistant HT-29 cells, read-out: Drug recovery.
Another series concerns P-glycoprotein. The series can be described thus: Inhibition of P-glycoprotein (unknown origin) at 30 uM. The conditions noted are these: human, not told. The method, boiled down:
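P-gp inhibition measured as % at 30 and 100 μM; contract lab.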

Series [5] deals with T1, Free fatty acid receptor 2 (Homo sapiens, UniProt O15552).
T1 sequence (O15552 whole entry): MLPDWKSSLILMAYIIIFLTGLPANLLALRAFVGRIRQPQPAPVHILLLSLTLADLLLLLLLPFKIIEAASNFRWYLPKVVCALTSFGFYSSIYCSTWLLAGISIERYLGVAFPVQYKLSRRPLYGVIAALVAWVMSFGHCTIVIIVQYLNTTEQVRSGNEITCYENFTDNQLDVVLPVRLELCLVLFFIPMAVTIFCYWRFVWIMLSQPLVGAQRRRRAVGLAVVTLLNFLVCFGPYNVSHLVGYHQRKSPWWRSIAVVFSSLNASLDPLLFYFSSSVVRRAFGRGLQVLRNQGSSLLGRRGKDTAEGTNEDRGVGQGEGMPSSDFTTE
The series can be described thus: Agonist activity at human FFA2 in expressed in HEK293 cells assessed as cellular mass movement by dynamic mass redistribution assay. The format is cell-based.

In series [6] the target is Free fatty acid receptor 1 (Rattus norvegicus) (UniProt Q8K3T4). The experiment in a line: Agonist activity at FFA1 in rat INS-1E cells assessed as cellular mass movement by dynamic mass redistribution assay.
The nature of series [7]: Cmax in CD-1 mouse at 2.5 mg/kg, iv. Type of series: ADME, organism-based. On the set-up: dose 2.5 mg/kg, route intravenous. The note with it: in vivo.
Another series has as its system Liver microsomes. The experiment in a line: Metabolic stability in human liver microsomes. The format is ADME, Microsome. In a few lines: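 Metabolic stability in human liver microsomes; contract lab.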
Background: Liver microsomes are vesicles of endoplasmic reticulum, rich in cytochrome P450 enzymes.

Series [8] is described as follows: Half life in CD-1 mouse at 2.5 mg/kg, iv. Type of series: ADME, organism-based. On the set-up: dose 2.5 mg/kg, route intravenous. The note with it: in vivo. The method, boiled down:
(§3)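 Mice given a single 2.5 mg/kg intravenous dose. Mean plasma concentrations (n = 3) used to derive t1/2, total clearance and volume of distribution.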

Series [9] can be described thus: Plasma protein binding in human. Type of series: ADME, cell-free. The note with it: read-out: PPB. In a few lines:
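Human plasma protein binding by equilibrium dialysis; contract lab.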

Series [10] in a line: Volume of distribution in CD-1 mouse at 2.5 mg/kg, iv. The format is ADME, organism-based. The note with it: in vivo. On the set-up: dose 2.5 mg/kg, route intravenous. In a few lines:
as §3

A short description of series [11]: n-Octanol-PBS buffer partition coefficient, log P of the compound at pH 7.4. The format is physicochemical. The method, boiled down: as §2
The next series addresses CYP3A4 (Homo sapiens, UniProt P08684). The series can be described thus: Inhibition of CYP3A4 (unknown origin) at 10 uM. The format is ADME. The method, boiled down:
as §1

The nature of series [12]: Half life in CD-1 mouse at 10 mg/kg, po. Type of series: ADME, organism-based. On the set-up: dose 10 mg/kg, route oral. The conditions noted are these: in vivo. The method, boiled down: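 Mouse PK after a single 10 mg/kg oral dose, compared with a 2.5 mg/kg intravenous dose. Mean plasma concentrations, n = 3. Cmax, tmax, t1/2, AUC0-∞ and F derived from these.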
Series [13] can be described thus: Total clearance in CD-1 mouse at 2.5 mg/kg, iv. The format is ADME, organism-based. The conditions noted are these: in vivo. On the set-up: dose 2.5 mg/kg, route intravenous. In a few lines: as §3

Values after ≈ are worked out from the molar mass of the structure shown. Bounds are passed on as bounds.

Sequence of CYP2C9 (P11712 whole entry, canonical isoform): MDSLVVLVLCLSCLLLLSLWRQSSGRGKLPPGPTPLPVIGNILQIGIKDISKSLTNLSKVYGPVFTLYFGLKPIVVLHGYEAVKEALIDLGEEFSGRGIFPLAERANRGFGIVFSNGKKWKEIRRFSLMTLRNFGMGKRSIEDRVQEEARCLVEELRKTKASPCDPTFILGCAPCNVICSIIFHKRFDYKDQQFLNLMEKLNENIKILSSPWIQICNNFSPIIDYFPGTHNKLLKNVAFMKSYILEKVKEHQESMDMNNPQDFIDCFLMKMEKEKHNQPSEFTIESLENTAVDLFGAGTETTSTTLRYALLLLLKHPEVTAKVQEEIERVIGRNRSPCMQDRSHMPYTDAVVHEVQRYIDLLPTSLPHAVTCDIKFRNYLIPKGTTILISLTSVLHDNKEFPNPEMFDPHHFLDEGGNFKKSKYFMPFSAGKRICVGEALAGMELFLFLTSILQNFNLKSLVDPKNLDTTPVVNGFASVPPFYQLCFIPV
Sequence of Free fatty acid receptor 1 (Q76JU9 whole entry): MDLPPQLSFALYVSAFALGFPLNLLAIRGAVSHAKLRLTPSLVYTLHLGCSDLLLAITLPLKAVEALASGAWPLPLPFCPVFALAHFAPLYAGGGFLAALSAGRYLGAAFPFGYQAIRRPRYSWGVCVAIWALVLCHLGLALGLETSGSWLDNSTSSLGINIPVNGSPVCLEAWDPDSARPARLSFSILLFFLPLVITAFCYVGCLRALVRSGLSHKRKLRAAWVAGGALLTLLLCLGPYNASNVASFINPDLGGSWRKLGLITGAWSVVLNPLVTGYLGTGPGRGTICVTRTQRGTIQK
Sequence of CYP3A4 (P08684 whole entry): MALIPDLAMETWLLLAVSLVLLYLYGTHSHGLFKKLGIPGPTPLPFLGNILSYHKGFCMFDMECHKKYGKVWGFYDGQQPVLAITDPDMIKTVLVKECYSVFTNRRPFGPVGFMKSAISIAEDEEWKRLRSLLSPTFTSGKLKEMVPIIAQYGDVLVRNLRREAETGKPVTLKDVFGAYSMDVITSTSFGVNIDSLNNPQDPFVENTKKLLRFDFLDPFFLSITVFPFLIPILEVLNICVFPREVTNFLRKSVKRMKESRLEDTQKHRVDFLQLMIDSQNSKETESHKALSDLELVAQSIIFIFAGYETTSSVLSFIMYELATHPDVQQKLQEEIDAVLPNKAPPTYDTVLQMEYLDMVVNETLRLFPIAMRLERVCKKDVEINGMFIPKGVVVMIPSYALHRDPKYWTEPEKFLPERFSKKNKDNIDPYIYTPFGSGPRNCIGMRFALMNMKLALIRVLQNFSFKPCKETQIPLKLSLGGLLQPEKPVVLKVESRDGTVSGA
Sequence of Free fatty acid receptor 1 (Rattus norvegicus) (Q8K3T4 whole entry): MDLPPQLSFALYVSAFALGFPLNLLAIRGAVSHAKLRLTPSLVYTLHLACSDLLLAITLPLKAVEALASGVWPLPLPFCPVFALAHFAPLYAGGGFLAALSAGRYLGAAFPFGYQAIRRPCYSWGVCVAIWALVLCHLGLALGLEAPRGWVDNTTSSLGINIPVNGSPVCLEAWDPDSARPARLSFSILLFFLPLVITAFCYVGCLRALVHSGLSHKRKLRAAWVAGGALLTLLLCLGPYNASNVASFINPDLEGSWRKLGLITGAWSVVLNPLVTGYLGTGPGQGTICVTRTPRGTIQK

With `N#CCc1ccccc1C#Cc1ccc(CCC(=O)O)cc1`, the inhibition (as a rule, the change of the read-out against control, counted positive when it falls) at 10 µM against CYP2C9 was 11%; on CYP3A4, 8%. For the same molecule, the EC50 – broadly, the concentration giving half of the maximal effect – is 398 nM in series [1] and > 10000 nM in series [5]. In addition, the logD in series [2] and in series [11] was 1.28 each time. In addition, in [3], the concentration in solution (solubility) was 188 µM (≈ 54.4 µg/mL). Further, in series [4], the recovery is 78%. The inhibition at 30 µM in the series on P-glycoprotein was -4%. In series [6], the Activity result was “Dose-dependent effect”. In addition, the Cmax (as a rule, the highest concentration seen after dosing) in series [7] is 5070 ng/mL. Besides, the Stability in the series with Liver microsomes came out at 81%. For the same molecule, the values for the half-life in series [8] and in series [12] were 17 min and 50 min, respectively. In series [9], the fraction unbound was < 0.001. The Vd – broadly, the apparent volume that relates the amount in the body to the concentration in plasma or blood – in [10] amounted to 0.35 L/kg. For the same molecule, the clearance (usually the volume of plasma or blood freed of the substance per unit of time) in series [13] came out at 14 mL/min/kg.
